# Experiments:
# MDA-MB-231 cells [1] = assay: Ki-67 immunofluorescence staining for proliferation; type: cell-based, human; settings: MDA-MB-231, 1 μM, 72 hours
# BT549 cells = assay: Transwell migration assay; type: cell-based, human; settings: BT549, pretreated 1 μM 72 hours, 24 hours migration
# In short: (§1)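 Cells were pretreated 72 h with test compound (1 μM) or DMSO, and viable cells were then seeded into transwell chambers for 24 h. Non-migrated cells were removed. Migrated cells were fixed, crystal violet-stained, imaged by brightfield and counted. Counts were normalized to DMSO per cell line; triplicate experiments.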
# HIPK4 = HIPK4 (Homo sapiens, UniProt Q8NE63); assay: Kinase inhibition assay; type: biochemical; settings: 1 μM
# HIPK4, sequence (Q8NE63 whole entry): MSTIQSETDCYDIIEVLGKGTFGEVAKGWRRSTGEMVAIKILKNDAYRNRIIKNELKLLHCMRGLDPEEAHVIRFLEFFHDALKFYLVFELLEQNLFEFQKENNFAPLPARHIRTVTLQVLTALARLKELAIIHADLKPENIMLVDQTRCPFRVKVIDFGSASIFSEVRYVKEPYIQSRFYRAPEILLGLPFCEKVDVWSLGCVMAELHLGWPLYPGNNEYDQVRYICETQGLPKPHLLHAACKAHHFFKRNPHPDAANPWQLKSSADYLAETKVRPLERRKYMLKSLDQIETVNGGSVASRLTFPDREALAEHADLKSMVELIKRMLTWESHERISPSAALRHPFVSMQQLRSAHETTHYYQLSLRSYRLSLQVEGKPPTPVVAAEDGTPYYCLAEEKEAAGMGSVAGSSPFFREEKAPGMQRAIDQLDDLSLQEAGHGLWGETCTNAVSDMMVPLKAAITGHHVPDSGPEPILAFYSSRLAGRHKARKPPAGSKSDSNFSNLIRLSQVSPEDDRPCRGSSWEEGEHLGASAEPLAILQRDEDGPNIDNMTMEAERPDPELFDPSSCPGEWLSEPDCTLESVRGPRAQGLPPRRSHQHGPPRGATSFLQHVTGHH
# TU-BcX-4IC cells [2] = assay: Crystal violet staining, cells remaining / viability dose-response; type: cell-based, human; settings: 1 μM, 72 hours
# MDA-MB-231 cells [3] = assay: Crystal violet staining, cells remaining / viability dose-response; type: cell-based, human
# In short: (§2)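 Cells were plated at 5,000/well in 5% charcoal-stripped DMEM for 48 h, then exposed to test compound or DMSO vehicle for 72 h at 37 °C, 5% CO2. They were fixed with glutaraldehyde for 20 min and stained for 20 min with 0.1% crystal violet in 90% methanol. After overnight drying, cells were lysed in 33% acetic acid and read at 620 nm. Signal was normalized to DMSO and plotted as dose-response.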
# TU-BcX-4IC cells [4] = assay: qRT-PCR of epithelial and mesenchymal genes; type: cell-based, human; settings: 1 μM, 72 hours
# In short: (§3)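 Cells were treated 72 h with test compound (1 μM) or DMSO. Total RNA was column-isolated and checked for quantity and quality by absorbance (260, 280 nm). Then 2 μg total RNA was reverse-transcribed and gene expression measured by qRT-PCR.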
# MDA-MB-231 cells [5] = assay: qRT-PCR of epithelial and mesenchymal genes; type: cell-based, human; settings: MDA-MB-231, 1 μM, 72 hours
# In short: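 MDA-MB-231 cells in 5% charcoal-stripped DMEM were pre-exposed for 72 h to test compound (1 μM) or DMSO. RNA was then isolated and gene expression measured by quantitative real-time PCR.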
# TU-BcX-4IC explants = assay: Western blot of treated PDX tumor explants; type: cell-based, human; settings: 24 hours
# TU-BcX-49S cells = assay: qRT-PCR of epithelial and mesenchymal genes; type: cell-based, human
# MDA-MB-231 M2 spheres = assay: Mammosphere formation and area quantification; type: cell-based, human; settings: MDA-MB-231, 7 days treatment
# In short: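 MDA-MB-231 cells were seeded at 1,000/well in low-attachment wells in serum-free F12/DMEM plus B-27 and allowed 24 h to form spheres. Spheres were then treated with test compound or DMSO for one week, re-dosed every three days. Imaging was at 40X or 100X. Sphere length and width were measured, area was calculated, and values were compared with DMSO controls.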
# TU-BcX-4IC cells [6] = assay: Transwell migration assay; type: cell-based, human; settings: pretreated 1 μM 72 hours, 24 hours migration
# In short: as §1
# MST2 = MST2 (Homo sapiens, UniProt Q13188); assay: Kinase inhibition assay; type: biochemical; settings: 1 μM
# MST2, sequence (Q13188 whole entry): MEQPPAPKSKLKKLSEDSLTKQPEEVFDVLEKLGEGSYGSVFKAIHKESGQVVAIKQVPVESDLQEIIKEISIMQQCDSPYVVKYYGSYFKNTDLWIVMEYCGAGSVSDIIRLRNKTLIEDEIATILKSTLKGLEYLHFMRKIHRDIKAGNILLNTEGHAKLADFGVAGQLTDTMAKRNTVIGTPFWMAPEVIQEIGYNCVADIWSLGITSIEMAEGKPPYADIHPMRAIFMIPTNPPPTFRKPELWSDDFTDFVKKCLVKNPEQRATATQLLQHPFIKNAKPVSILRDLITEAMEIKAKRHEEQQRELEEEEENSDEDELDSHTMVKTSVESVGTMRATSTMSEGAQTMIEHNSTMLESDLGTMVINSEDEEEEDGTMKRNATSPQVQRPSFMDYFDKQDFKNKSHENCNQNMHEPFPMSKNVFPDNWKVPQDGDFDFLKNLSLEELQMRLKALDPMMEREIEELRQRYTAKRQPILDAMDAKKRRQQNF
# BT-549 cells [7] = assay: qRT-PCR of epithelial and mesenchymal genes; type: cell-based, human; settings: BT-549, 1 μM, 72 hours
# In short: as §3
# TU-BcX-4IC M2 spheres = assay: Mammosphere formation and area quantification; type: cell-based, human; settings: 7 days treatment
# In short: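 Cells were plated at 1,000/well in low-attachment plates in serum-free F12/DMEM with B-27 and left 24 h to form spheres. Spheres were then exposed to test compound or DMSO for one week, re-dosed every three days. Spheres were imaged at 40X or 100X, and length and width were measured to calculate area, which was compared with DMSO controls.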
# LOK = LOK (Homo sapiens, UniProt O94804); assay: Kinase inhibition assay; type: biochemical; settings: 1 μM
# LOK, sequence (O94804 whole entry): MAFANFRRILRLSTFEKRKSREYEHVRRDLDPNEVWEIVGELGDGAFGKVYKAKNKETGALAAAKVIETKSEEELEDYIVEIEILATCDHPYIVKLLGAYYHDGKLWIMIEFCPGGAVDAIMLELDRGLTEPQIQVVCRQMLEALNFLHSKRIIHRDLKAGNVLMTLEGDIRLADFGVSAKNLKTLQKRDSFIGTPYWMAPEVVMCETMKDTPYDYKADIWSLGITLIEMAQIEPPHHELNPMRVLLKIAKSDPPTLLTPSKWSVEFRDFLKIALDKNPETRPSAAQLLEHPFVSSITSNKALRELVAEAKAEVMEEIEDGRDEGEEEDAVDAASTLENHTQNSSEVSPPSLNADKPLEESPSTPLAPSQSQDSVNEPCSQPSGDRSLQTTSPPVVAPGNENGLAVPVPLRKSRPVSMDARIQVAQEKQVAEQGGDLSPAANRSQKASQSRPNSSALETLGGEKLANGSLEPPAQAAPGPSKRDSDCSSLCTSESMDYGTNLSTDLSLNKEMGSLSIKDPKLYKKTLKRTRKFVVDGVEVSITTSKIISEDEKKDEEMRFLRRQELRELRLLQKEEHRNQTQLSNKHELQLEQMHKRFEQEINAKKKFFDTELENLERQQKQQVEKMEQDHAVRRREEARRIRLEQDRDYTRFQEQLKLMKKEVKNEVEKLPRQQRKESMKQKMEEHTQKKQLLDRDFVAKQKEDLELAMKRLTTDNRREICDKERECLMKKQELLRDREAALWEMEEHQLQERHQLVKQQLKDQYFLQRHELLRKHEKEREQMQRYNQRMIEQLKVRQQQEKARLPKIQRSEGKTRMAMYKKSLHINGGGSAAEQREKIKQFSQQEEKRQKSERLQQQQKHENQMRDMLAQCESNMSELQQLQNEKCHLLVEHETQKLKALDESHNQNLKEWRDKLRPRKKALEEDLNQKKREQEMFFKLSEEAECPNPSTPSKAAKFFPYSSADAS
# MINK = MINK (Homo sapiens, UniProt Q8N4C8); assay: Kinase inhibition assay; type: biochemical; settings: 1 μM
# MINK, sequence (Q8N4C8 whole entry): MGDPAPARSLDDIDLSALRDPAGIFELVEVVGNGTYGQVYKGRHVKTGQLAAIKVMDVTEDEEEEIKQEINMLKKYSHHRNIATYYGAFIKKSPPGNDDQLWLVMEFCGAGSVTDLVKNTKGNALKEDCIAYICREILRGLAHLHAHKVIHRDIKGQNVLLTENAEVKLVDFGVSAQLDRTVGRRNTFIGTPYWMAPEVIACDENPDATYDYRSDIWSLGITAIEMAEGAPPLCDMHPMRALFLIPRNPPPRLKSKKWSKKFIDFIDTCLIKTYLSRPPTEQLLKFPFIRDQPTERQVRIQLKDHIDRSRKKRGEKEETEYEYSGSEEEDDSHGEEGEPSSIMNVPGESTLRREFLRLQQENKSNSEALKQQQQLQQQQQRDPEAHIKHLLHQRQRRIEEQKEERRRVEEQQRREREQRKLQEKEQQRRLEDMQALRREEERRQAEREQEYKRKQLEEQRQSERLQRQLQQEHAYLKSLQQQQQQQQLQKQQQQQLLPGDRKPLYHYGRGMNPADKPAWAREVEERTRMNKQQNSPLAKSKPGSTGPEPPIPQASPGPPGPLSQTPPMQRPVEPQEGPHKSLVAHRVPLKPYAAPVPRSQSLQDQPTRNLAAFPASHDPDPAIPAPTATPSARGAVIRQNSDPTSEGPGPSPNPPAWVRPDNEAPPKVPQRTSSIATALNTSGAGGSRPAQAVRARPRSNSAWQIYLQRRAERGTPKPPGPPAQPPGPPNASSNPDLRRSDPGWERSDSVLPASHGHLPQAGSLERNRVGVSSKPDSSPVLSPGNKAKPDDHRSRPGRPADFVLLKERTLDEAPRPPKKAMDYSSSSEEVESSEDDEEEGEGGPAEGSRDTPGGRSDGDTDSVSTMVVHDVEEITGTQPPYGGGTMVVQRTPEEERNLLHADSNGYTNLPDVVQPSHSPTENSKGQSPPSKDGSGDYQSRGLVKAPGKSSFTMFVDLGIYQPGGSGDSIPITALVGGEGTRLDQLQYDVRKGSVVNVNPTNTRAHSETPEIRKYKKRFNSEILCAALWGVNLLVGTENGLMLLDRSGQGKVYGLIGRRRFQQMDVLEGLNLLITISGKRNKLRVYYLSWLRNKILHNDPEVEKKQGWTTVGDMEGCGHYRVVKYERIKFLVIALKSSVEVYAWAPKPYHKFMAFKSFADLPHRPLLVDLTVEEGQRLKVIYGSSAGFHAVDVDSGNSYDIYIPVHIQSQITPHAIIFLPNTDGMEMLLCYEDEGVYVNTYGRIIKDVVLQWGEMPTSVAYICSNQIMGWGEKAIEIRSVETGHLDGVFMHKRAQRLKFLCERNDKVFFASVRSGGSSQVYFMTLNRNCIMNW
# NEK2 = target: T1, NEK2 (Homo sapiens, UniProt P51955); assay: Kinase inhibition assay; type: biochemical; settings: 1 μM
# T1 sequence (P51955 1-445): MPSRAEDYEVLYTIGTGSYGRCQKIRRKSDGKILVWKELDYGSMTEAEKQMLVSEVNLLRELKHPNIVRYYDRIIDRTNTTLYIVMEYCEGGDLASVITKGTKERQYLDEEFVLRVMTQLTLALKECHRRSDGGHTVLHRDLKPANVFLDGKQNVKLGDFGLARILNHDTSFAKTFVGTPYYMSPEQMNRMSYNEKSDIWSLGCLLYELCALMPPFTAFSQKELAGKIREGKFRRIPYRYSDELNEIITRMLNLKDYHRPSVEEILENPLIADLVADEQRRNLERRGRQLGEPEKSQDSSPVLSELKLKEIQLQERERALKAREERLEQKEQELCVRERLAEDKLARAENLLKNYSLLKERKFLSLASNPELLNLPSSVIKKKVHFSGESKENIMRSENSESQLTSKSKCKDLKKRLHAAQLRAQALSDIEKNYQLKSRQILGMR
# BT-549 cells [8] = assay: Crystal violet staining, cells remaining / viability dose-response; type: cell-based, human
# In short: as §2
structure (smiles),measurement,setting,value
CC[C@@H]1C(=O)N(C)c2cnc(Nc3ccc(C(=O)NC4CCN(C)CC4)cc3OC)nc2N1C1CCCC1 [BI2536],Ki-67 positive cells (cell proliferation),MDA-MB-231 cells [1],significantly reduced the number of Ki-67 positive cells
COc1cc2ncn(-c3cc(OCc4sccc4Cl)c(C(N)=O)s3)c2cc1OC [GSK448459A],Transwell cell migration,BT549 cells,most suppressive effects on cell migration
same,Binding activity against HIPK4,HIPK4,significant binding activity
same,Number of cells remaining compared to DMSO controls,TU-BcX-4IC cells [2],increased number of cells remaining
same,IC50,"MDA-MB-231 cells [3]; Homo sapiens, MDA-MB-231, 72 h, read-out: IC-50, number of cells remaining",50 µM
same,Number of cells remaining compared to DMSO controls,"MDA-MB-231 cells [3]; MDA-MB-231, 1 μM, 72 hours",increased number of cells remaining
same,MMP9 mRNA expression,TU-BcX-4IC cells [4],Neither GSK346294A nor GSK448459A affected MMP9 expression
same,ZEB1 mRNA expression,TU-BcX-4IC cells [4],suppressed ZEB1 expression in TU-BcX-4IC cells albeit not significantly
same,cFOS mRNA expression,TU-BcX-4IC cells [4],"suppressive effects in all three TNBC cell lines, although not significantly"
same,MMP9 mRNA expression,MDA-MB-231 cells [5],significantly downregulated MMP9 expression
same,SNAI1 mRNA expression,MDA-MB-231 cells [5],significantly decreased SNAI1 expression
same,ZEB1 mRNA expression,MDA-MB-231 cells [5],significantly increased ZEB1 expression
same,cFOS mRNA expression,MDA-MB-231 cells [5],"suppressive effects in all three TNBC cell lines, although not significantly"
same,MMP9 protein expression,TU-BcX-4IC explants,did not suppress MMP9 and ZEB1 protein expressions
same,ZEB1 protein expression,TU-BcX-4IC explants,did not suppress MMP9 and ZEB1 protein expressions
same,cFOS mRNA expression,TU-BcX-49S cells,Neither GSK346294A nor GSK448459A suppressed cFOS mRNA expression
same,Ki-67 positive cells (cell proliferation),MDA-MB-231 cells [1],decreased Ki-67 positive cells
same,Sphere area,MDA-MB-231 M2 spheres,significantly increased sphere area
same,Transwell cell migration,TU-BcX-4IC cells [6],most suppressive effects on cell migration
same,Binding activity against MST2,MST2,significant binding activity
same,CDH1 mRNA expression,BT-549 cells [7],significantly reduced CDH1 mRNA expression
same,MMP9 mRNA expression,BT-549 cells [7],Neither GSK346294A nor GSK448459A affected MMP9 expression
same,SNAI1 mRNA expression,BT-549 cells [7],increased SNAI1 expression in BT-549 cells significantly
same,cFOS mRNA expression,BT-549 cells [7],"suppressive effects in all three TNBC cell lines, although not significantly"
same,Mammosphere formation (sphere area),TU-BcX-4IC M2 spheres,significantly suppressed mammosphere formation
same,Binding activity to LOK,LOK,99.1%
same,Binding activity against MINK,MINK,significant binding activity
same,Binding activity against NEK2,NEK2,significant binding activity
same,Binding activity to NEK2,NEK2,97.1%
same,Number of cells remaining compared to DMSO controls,"BT-549 cells [8]; BT-549, 1 μM, 72 hours",increased number of cells remaining
same,IC50,"BT-549 cells [8]; Homo sapiens, BT-549, 72 h, read-out: IC-50, number of cells remaining",7.5 µM
CC[C@@H]1C(=O)N(C)c2cnc(Nc3ccc(C(=O)N[C@H]4CC[C@H](N5CCN(CC6CC6)CC5)CC4)cc3OC)nc2N1C(C)C [BI6727],MMP9 protein expression,TU-BcX-4IC explants,suppressed the mesenchymal markers ZEB1 and MMP9 expression
same,ZEB1 protein expression,TU-BcX-4IC explants,suppressed the mesenchymal markers ZEB1 and MMP9 expression

# Source: paper PMC8092417 (Anti-cancer drugs, 2020)
